Measured values published in PubChem BioAssay AID1753 (Vanderbilt High Throughput Screening Facility, 2009).
Results filed as inconclusive are left out. Calls of active or inactive are those of the source.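 Rule for the calls: active = a converged dose-response curve, firm or less certain, in at least 2 of 3 replicates; inactive = the rest, inconclusive results apart.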

Test system: native HEK293 thallium flux, FluoZin2 fluorescence, ouabain
Assay: native HEK thallium flux modulation with ouabain, dose response, counter-screen for KCC2 modulator project, HEK cells, counterscreen (AID 1753)
How it was run: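 Detection: kinetic FluoZin2 fluorescence (dye loaded at 0.5 µM), 1 Hz reads / Material: untransfected HEK cells, thallium flux / Schedule: 10–20 s post-thallium window / Probe or stimulus: thallium stimulus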

| Compound | EC50 |
| --- | --- |
| NC(=S)N=Nc1c(O)n(Cc2ccccc2)c2ccccc12 | 0.124 µM (inactive) |
| Cn1nnnc1SCCNCc1ccncc1 | 0.021 µM (inactive) |
| COc1ccc(-c2nnc(-c3ccc(OCC(C)C)cc3)o2)cc1 | 0.777 µM (inactive) |
| NC(=S)N=Nc1c(O)n(Cc2ccc(F)cc2)c2ccccc12 | 2.25 µM |
| CCOc1[nH]n(-c2ccccc2)c(=O)c1C=Nc1ccc(F)cc1F | 1.43 µM |
| CC(C)c1ccc(OCC(=O)NNC(=O)c2cnccn2)cc1 | 12.2 µM (inactive) |
| COC(=O)c1sccc1NC(=S)OC | 1.8 µM |
| O=C(NC(=S)Nc1ccc2c(c1)OCO2)c1ccc(Cl)cc1 | 0.0757 µM (inactive) |
| Cc1nn(-c2ccccc2)c2sc(C(=O)N(Cc3ccco3)C(C)C(=O)NC(C)(C)C)cc12 (stereo not drawn) | 10.4 µM (inactive) |
| O=C(NC(=S)Nc1cccc2cccnc12)c1cccs1 | 0.114 µM (inactive) |
| Cc1onc(-c2ccccc2Cl)c1C(=O)NC(=S)Nc1ccc(C(C)C)cc1 | 0.178 µM |
| COc1ccc(Cn2c(=S)[nH]c3ccccc32)cc1 | 0.436 µM |
| CC(=O)c1cccc(NC(=S)NC(=O)c2ccc(C)cc2)c1 | 0.888 µM |
| CCOc1cccc(C(=O)NC(=S)Nc2cccc(C)c2)c1 | 7.28 µM |
| COc1ccc(N2C(=S)N=C(Nc3cccc(C)c3)C23CCCCC3)cc1 | 1.92 µM |
| CCCC(=O)OCC[N+](C)(C)C | 0.0081 µM (inactive) |
| COC(=O)[C@@H](NC(=O)O[C@@H]1C(=O)c2ccc(OC)cc2O[C@H]1c1cccc(C(F)(F)F)c1)C(C)C | 1.68 µM |
| Cc1ccc(-c2n[nH]c(=S)n2/N=C/C=C\c2ccccc2[N+](=O)[O-])cc1 | 1.47 µM |
